Source: PubChem BioAssay (several laboratories)
Rows were chosen to be rich in hits. Some 1.3% of all compounds tested hit in one or more screens of this group.
Rad51 HR inh: human RAD51 strand exchange inhibitors, primary screen, biochemical, fluorescence | inhibition, % at 10 µM | actives 0.085% (n = 200,000) | hRad51 DNA strand exchange, fluorescence dequenching | DNA repair protein RAD51 homolog 1 (Homo sapiens), Q06609 | AID 1385, 2008;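 active means inhibition above 40% at the single screening dose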;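 further: 0% = DMSO control wells and 100% = blanks with heterologous ssDNA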
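Material: hRad51 filaments on single-stranded DNA; Reagent: Donor/quencher-labelled 47-bp dsDNA substrate; Compound: 10 µM final, single point; Schedule: 37 °C 15-min filament assembly, 30-min compound preincubation, 15-min exchange; Technique: FRET fluorescence, excitation 485 nm, emission 520 nm; Benchmarks: control wells and blank wells on each plate.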
TAG inh: inhibitors of triacylglycerol accumulation, primary screen, cell-based, uHTS, fluorescence, H9c2; H9c2 cells, Nile Red lipid (TAG) fluorescence; cells loaded with 200 µM oleic acid; inhibition, % at 12.5 µM; actives 0.66% (n = 230,000); AID 651582, 2012;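 active means pattern-corrected inhibition of lipid staining of at least 50% with the nuclear-stain viability signal not falling by more than 50%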;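 further: 0% = DMSO wells and 100% = triacsin C control wells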
Mdm2 ligase inh: MDM2-luciferase reporter signal enhancers, primary screen, MDM2 E3 ligase inhibitor project, cell-based, luminescence, 1536-well; E3 ubiquitin-protein ligase Mdm2 (Homo sapiens), Q00987; cell-based MDM2 ubiquitination luciferase reporter, 2 h; 0 = plate control, 100 = twice control, blank-subtracted; signal enhancement, % at 5 µM; actives 0.11% (n = 210,000);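 active means signal enhancement of 30% or more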;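 further: luminescence tracks abundance of the self-degrading MDM2-luciferase fusion protein; higher signal means inhibition of MDM2 E3 ligase activity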
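system = mammalian cells stably expressing self-ubiquitinating, self-degrading MDM2 E3–luciferase fusion | quantity = 2000 cells per well seeded | incubation = 4 h cell settling then 2 h compound exposure, 37 °C | signal = SteadyLite luminescence, 15 min reagent step | benchmarks = plate control and blank wells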
Hck-Nef inh: inhibitors of Nef-activated human Hck kinase, primary screen, biochemical, Z-Lyte FRET, 384-well, Hck-YEEI; Tyrosine-protein kinase HCK (Homo sapiens), P08631; Recombinant Hck-YEEI plus Nef, Z-Lyte FRET kinase assay; inhibition, % at 20 µM; actives 0.68% (n = 220,000);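 active means Hck-Nef kinase inhibition above about 50%, limit read from the data; inactive means inhibition below that limit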;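 further: 0% = DMSO with Hck plus Nef and 100% = Hck alone without Nef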
PERK inh: block of dimerizer-induced PERK translation repression, primary screen, PERK inhibitor project, CHO PERK-DD cells, SEAP luminescence, HTS. Eukaryotic translation initiation factor 2-alpha kinase 3 (Homo sapiens), Q9NZJ5. CHO PERK-DD fusion, SEAP luminescence translation reporter. inhibition, % at 5.6 µM. actives 0.17% (n = 220,000). AID 1416, 2008;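 active means inhibition above the mean inhibition of all tested compounds plus 3 SD, set separately per screening campaign, cut at about 2.9% in these data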;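 further: PERK kinase domain activated by AP20187 dimerizer at 100 nM; 0% = DMSO with dimerizer and 100% = rapamycin at 8.4 µM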
Target sequence (Q9NZJ5 whole entry, looked up, the tested form may be a part): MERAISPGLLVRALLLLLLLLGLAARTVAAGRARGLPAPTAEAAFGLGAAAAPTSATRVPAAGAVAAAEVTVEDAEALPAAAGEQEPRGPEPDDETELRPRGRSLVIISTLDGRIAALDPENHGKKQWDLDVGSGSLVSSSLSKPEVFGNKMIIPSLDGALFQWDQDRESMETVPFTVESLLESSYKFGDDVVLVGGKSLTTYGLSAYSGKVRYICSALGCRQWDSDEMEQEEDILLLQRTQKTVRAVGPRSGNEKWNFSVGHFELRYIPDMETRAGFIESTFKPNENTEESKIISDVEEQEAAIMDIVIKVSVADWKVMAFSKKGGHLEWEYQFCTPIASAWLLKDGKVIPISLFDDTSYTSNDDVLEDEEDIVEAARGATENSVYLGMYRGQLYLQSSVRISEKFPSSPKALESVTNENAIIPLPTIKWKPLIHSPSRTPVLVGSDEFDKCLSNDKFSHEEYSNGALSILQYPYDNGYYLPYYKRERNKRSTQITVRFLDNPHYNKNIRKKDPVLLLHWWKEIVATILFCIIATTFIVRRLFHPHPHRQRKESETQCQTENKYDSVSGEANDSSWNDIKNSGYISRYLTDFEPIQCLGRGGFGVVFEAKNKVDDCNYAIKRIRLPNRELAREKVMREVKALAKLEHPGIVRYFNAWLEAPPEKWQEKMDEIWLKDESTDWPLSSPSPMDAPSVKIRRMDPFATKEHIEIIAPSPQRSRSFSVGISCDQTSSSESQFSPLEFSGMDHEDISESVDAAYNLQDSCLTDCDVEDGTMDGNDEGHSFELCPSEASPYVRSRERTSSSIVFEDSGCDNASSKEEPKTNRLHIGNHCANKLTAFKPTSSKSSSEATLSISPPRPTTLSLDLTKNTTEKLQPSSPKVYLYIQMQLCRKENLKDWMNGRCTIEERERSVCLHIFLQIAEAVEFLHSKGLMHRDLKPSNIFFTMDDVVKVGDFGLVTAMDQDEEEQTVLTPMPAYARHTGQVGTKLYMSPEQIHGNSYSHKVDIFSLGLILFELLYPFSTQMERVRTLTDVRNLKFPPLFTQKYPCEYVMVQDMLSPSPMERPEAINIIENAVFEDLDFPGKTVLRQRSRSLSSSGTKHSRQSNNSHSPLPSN
PKD1 inh: inhibitors of human PKD1 kinase, biochemical, fluorescence polarization. Serine/threonine-protein kinase D1 (Homo sapiens), Q15139. PKD1 kinase fluorescence polarization assay. inhibition, % (test concentration not listed). actives 0.056% (n = 200,000). AID 797, 2007; in the data active means inhibition above about 50%
* hit, by the source's call; x = no result shown; + = active, no number.

SMILES	Rad51 HR inh	TAG inh	Mdm2 ligase inh	Hck-Nef inh	PERK inh	PKD1 inh
COC(=O)C1=CN(CC2CCCO2)C=C(C(=O)OC)C1c1cccc(O)c1 (stereo unspecified)	5	x	-2	71*	0	6
COCCN(C(=O)c1snc(C(N)=O)c1N)C(C(=O)NC1CCCCC1)c1ccc(F)cc1 (stereo unspecified)	x	-10	x	x	x	x
CCC(=O)Oc1ccc2c(c1)OC1(OC(C)=O)OC(C)CC1=C2C (stereo unspecified)	8	-2	-13	157*	1	x
CCCn1c(=NC(C)=O)c(C#N)cc2c(=O)n3cccc(C)c3nc21	x	x	x	56*	1	1
CCOC(=O)c1cccc(OS(=O)(=O)Cc2ccccc2)c1	x	1	x	x	x	x
Cn1nnnc1SC1CC(=O)N(c2ccccc2)C1=O (stereo unspecified)	x	0	x	8	0	-9
CCNC(=O)C1(C)CCN(C(=O)c2c(F)ccc(C)c2F)C1 (stereo unspecified)	x	3	x	x	x	x
C=C1CCN(Cc2ccccc2)S(=O)(=O)c2ccccc21	-10	11	-9	31	x	x
O=[N+]([O-])c1ccc(N/N=C\c2cccn2-c2ccccc2)nc1	x	56*	-19	0	0	-10
COc1ccc(/C=C2/CCC(CN3CCOCC3)C2=O)cc1 (stereo unspecified)	x	73*	x	x	x	x
COc1ccc(O)c(-c2cc(C(F)(F)C(F)F)nc(-c3ccccc3)n2)c1	8	18	-16	0	1	-6
CCN(CC)CCC(c1cc(OC)c(OC)c(OC)c1)c1c(OC)cc(OC)c2c(C)cc(=O)oc12 (stereo unspecified)	-5	17	2	10	x	x
NC(=O)CSc1nnc(CNc2ccc(F)cc2)n1CC1CCCO1 (stereo unspecified)	0	-19	-8	1	3.0*	-15
CCn1c2ccccc2c(=O)c2ccccc21	4	11	-18	142*	0	42
CC1CCCC(C)N1S(=O)(=O)c1ccc(NC(=O)CCn2cnc3ccccc3c2=O)cc1 (stereo unspecified)	126*	x	-77	2	0	-2
COC(=O)c1ccc(Cn2cc(C(F)(F)F)cc([N+](=O)[O-])c2=O)cc1	2	14	-5	-6	1	-7
Cn1c(=O)[nH]c(=O)c2c1nc(Br)n2CCCc1ccccc1	x	x	30*	7	1	-6
COc1cccc(/C=N/Nc2nc3ccccc3[nH]2)c1OC	6	3	-7	21	-3	x
CC1CCN(C(=O)COC(=O)CSc2ccc(C(N)=O)cc2[N+](=O)[O-])CC1	x	15	x	x	x	x
CN(C)c1ccc(/C=C/c2ccc3c4ccccc4ccc3[n+]2-c2ccccc2)cc1	51*	67*	-21	49	-2	1
COc1cc(/C=C2\SC(=O)N(c3ccc(Cl)cc3)C2=O)cc([N+](=O)[O-])c1O	8	x	-5	75*	0	-2
O=C(NC1CCCC1)C(c1c[nH]c2ccccc12)N(C(=O)Cn1nnc(-c2ccc(Cl)cc2)n1)c1ccccc1 (stereo unspecified)	-2	77*	-11	-1	-1	0
COC(=O)C1=CN(Cc2cccs2)C=C(C(=O)OC)C1c1cccc(Cl)c1	23	-15	-8	59*	1	6
N#Cc1cc2c(=O)n3ccccc3nc2n(-c2ccccc2Cl)c1=O	-14	2	-22	+	1	-6
CC1=CC(C)(C)Nc2ccc(OC(=O)CN3C(=O)c4ccccc4C3=O)cc21	-7	52*	-11	0	0	-1
SMILES	Rad51 HR inh	TAG inh	Mdm2 ligase inh	Hck-Nef inh	PERK inh	PKD1 inh
Cc1csc(SC(C)c2nc3scc(-c4ccccc4)c3c(=O)[nH]2)n1 (stereo unspecified)	40*	-20	x	17	1	x
COC(=O)c1c(N2C(=O)CC(Sc3ncccc3C(=O)O)C2=O)sc(C)c1C (stereo unspecified)	16	3	0	17	2	x
CC[C@@H](C)[C@H](CN[C@H](CNC)C(C)C)NC[C@@H](C)c1ccc(CC(C)C)cc1	x	127*	x	x	x	x
CSc1ncccc1C(=O)Nc1nc2ccc(Oc3ccccc3)cc2s1	-5	x	-2	5	1	-7
O=C1CCN(Cc2ccccc2)S(=O)(=O)c2ccccc21	-1	-6	40*	22	x	x
Cc1cc(=O)oc(C)c1C(=O)Nc1ccc(F)cc1	11	0	0	19	-1	x
CCn1cc([N+](=O)[O-])c(C(=O)N2N=C(c3ccc4ccccc4c3)CC2c2cc(Br)ccc2O)n1 (stereo unspecified)	9	56*	5	2	-1	-6
COc1cc(C2C(C#N)=C(N)Oc3cc(N)ccc32)cc(OC)c1OC (stereo unspecified)	-9	65*	-8	4	1	-12
COc1ccc(C[C@H]2CN3C(=NC[C@@H]3Cc3ccccc3)N2CCNC(=O)c2ccc(C)c(Br)c2)cc1	-3	120*	x	4	0	6
Cc1ccc(Nc2nc(N/N=C/c3c[nH]c4ccccc34)nc(N3CCOCC3)n2)cc1	13	x	-4	1	-1	3
Nc1c2ccccc2nc2ccccc12	24	54*	-21	93*	1	x
Cc1nsc(N)c1C(=O)O	8	-1	-7	21	3.4*	x
COc1ccc(CC(N)c2csc(NC(=O)Nc3ccccc3C(C)(C)C)n2)cc1 (stereo unspecified)	x	40	x	x	x	x
Cc1cccc(C)c1OCC(=O)NCC1COc2ccccc2O1 (stereo unspecified)	x	21	x	x	x	x
COCCCn1c(=N)c(C(=O)NCC2CCCO2)cc2c(=O)n3cccc(C)c3nc21 (stereo unspecified)	-10	x	-16	196*	-1	-3
O=C1/C(=N\S(=O)(=O)c2cccs2)C([n+]2cccc(Cc3ccccc3)c2)=C([O-])c2ccccc21	-467	73*	-70	31	-2	x
